# High-throughput results: PubChem BioAssay, several laboratories
# proKLK7 act = proKLK7 (human) activation, primary screen; hit rate 0.9% among 370,000; purified proKLK7, EDANS-DABCYL substrate fluorescence; 100% is mature enzyme control, 0% vehicle; P49862; AID 652039; activation, % at 7 µM;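 active = activation above the mean of all tested compounds plus 3 SD, computed per campaign excluding outliers beyond control limits, cut at about 13% in these data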
# Target sequence (P49862 whole entry, looked up): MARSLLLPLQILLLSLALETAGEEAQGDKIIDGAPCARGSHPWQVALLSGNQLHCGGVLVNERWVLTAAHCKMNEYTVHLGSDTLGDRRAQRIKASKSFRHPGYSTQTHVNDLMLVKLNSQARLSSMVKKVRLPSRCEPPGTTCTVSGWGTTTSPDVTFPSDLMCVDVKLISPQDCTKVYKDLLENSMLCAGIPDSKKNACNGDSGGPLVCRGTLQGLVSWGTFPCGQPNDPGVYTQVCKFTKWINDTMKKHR
# RanGTP-Imp inh = inhibitors of RanGTP-importin-beta interaction, primary screen, biochemical, FRET, CFP-Ran, YFP-importin-beta, homogeneous; hit rate 1.1% among 300,000; cell-free CFP-Ran/YFP-importin-beta FRET ratio; inhibition, % (no concentration beside the values); AID 2216;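 active = more than half of the replicate wells show a fall in the fluorescence ratio signal beyond about 16%, limit read from the data, passing the limit was not always enough; inconclusive = exactly half of the replicate wells pass the set limit; inactive = fewer than half of replicates pass the limit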
# MEX-5 binding = C. elegans MEX-5 TCR-2 RNA binding activity | Q9XUB2 | hit rate 0.38% among 300,000 | MEX-5/FITC-TCR2 RNA binding, fluorescence polarization; active compounds read low | activity score (negative = inhibition of binding), % at 10 µM;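 active = inhibition past about -25% in most replicates, and total fluorescence under double the plate's negative control median, limit read from the data; inconclusive = replicates evenly split on the limit, or fluorescence at least double controls; inactive = too little inhibition in most replicates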
# Target sequence (Q9XUB2 whole entry, looked up): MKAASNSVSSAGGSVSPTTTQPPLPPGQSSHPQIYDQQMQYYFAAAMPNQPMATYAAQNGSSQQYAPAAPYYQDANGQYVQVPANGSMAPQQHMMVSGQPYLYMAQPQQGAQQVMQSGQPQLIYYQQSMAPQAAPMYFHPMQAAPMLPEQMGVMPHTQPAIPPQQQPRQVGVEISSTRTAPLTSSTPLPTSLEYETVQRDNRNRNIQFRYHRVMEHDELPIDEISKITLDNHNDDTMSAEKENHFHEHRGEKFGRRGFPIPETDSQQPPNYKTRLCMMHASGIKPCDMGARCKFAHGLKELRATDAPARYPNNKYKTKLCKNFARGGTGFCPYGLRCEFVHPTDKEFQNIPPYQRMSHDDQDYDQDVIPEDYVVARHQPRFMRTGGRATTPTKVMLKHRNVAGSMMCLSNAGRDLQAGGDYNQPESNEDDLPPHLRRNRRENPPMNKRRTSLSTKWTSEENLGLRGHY
# Runt-CBFb FRET = inhibitors of human RUNX1 Runt domain binding to CBFb | Cerulean-Runt/Venus-CBFb FRET ratio 530/480, 1 h | inhibition, % at 20 µM | hit rate 0.46% among 220,000 | Q01196+Q13951 | AID 1496;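 active = inhibition over about 50% at 20 µM in the single-dose screen, limit read from the data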
#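 Reagent – Venus-CBFb binding partner, 100 nM · Assay system – Cerulean-tagged RUNX1 Runt domain (FRET donor) fusion protein · Input – 100 nM per protein · Incubation – two 1 h room-temperature incubations shielded from light · Measured by – FRET fluorescence · Medium – Tris buffer pH 7.5 with salts and BSA · Benchmarks – unlabeled CBFb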
# Runt-SMMHC FRET = blocks binding of human RUNX1 Runt domain to CBFb-SMMHC. Q01196+Q13951. inhibition, % at 20 µM. Cerulean-Runt/Venus-CBFb-SMMHC FRET ratio 530/480, 1 h. hit rate 0.74% among 220,000;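 active = mean inhibition across duplicate retests at 20 µM reaching about 50%, limit read from the data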;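 note: inhibitors lower the FRET ratio by blocking Runt binding to CBFb-SMMHC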
# proKLK7 act conf = proKLK7 activation, confirmation; shares compounds with proKLK7 act; purified proKLK7, EDANS-DABCYL substrate fluorescence; scaled: vehicle 0, mature enzyme 100; activation, % at 7 µM; hit rate 68% among 3,200;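 active = activation, as change over the incubation, above the mean of all tested compounds plus 3 SD, cut at about 13% in these data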
# EDANS interfere = counter-screen for kallikrein-7 activators: EDANS-DABCYL optical interference; hit rate 80% among 3,200; activation, % at 7 µM; EDANS-DABCYL substrate fluorescence interference, no enzyme, 4 h; solvent 0%, active enzyme control 100%; shares compounds with proKLK7 act; AID 686952;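 active = activation above the all-compound mean plus 3 SD, ignoring values outside control-based bounds, cut at about 4.8% in these data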;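 note: value is the 4 h activation minus the activation read at time zero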
# EDANS interf = counter-screen for kallikrein-7 activators: EDANS-DABCYL interference, dose response; shares compounds with proKLK7 act; hit rate 20% among 250; EC50, µM; EDANS-DABCYL peptide fluorescence interference, no enzyme;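 active = compounds that raise the fluorescence signal in this interference counterscreen, with EC50 at or below 10 µM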;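 note: intact quenched peptide substrate alone read at 355 nm excitation and 520 nm emission; signal is fluorescence gain from T0 to T4 after four hours at room temperature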
# Hits are given with their value; - = inactive; ? = inconclusive; . = no result given. A selection: hits, their analogues and other compounds. The true share with any hit is near 2.1%.
SMILES,proKLK7 act,RanGTP-Imp inh,MEX-5 binding,Runt-CBFb FRET,Runt-SMMHC FRET,proKLK7 act conf,EDANS interfere,others
Nc1ccc(N=Nc2ccccc2O)c(N)c1,40,-,-,.,.,101,99,
CCOC(=O)N1CCN(C(=O)c2ccc3nc4ccsc4c(=O)n3c2)CC1,15,-,-,-,-,25,20,EDANS interf=-
Cc1nc2ccc(NC(=O)C3(C)CCCN(C(C)C)C3)cc2o1 (centres undefined),-,.,.,.,.,.,.,
O=C(CSc1nccc(=O)[nH]1)NC1CCCCCC1,61,.,.,.,.,-,-,
Cc1[nH]nc2c1C(c1ccsc1)C1=C(CC(C)(C)CC1=O)N2 (centres undefined),14,-,-,-,-,13,17,
CN(C)c1ccc(N/C(N)=N/c2nc(C(F)(F)F)cc(C(F)(F)F)n2)cc1,-,-,-,-,-,.,.,
CC(=O)N1CCC(C(=O)N2c3ccccc3N=C(c3ccc(C(F)(F)F)cc3)C2C(=O)NC(C)C)CC1 (centres undefined),-,.,.,.,.,.,.,
Cc1ccc(S(=O)(=O)NC(=O)NCCCN2CCOCC2)cc1,-,-,-,.,.,.,.,
CCc1cc(=O)oc2c3c(cc(OCC(=O)NCc4cccnc4)c12)OC(C)(C)CC3,18,-,-,.,.,-,-,
Cc1ccc(-c2nc(=O)[nH]c3ccccc23)cc1,14,-,-,.,.,16,19,
CCN(CC)CCCNc1oc(-c2cccc(Cl)c2)nc1C#N,41,-,-,-,-,-,18,
Cc1ccc(S(=O)(=O)N2CCC[C@H]2C(=O)OCC(=O)N2CCc3ccccc32)cc1,-,.,.,.,.,.,.,
CC(C)Cn1c(-c2ccc(C#N)cc2)nc2c1c(=O)[nH]c(=O)n2CC(C)C,18,-,-,-,-,-,-,
COC(=O)c1ccc(N2C(c3cc(OC)cc(OC)c3)=Cc3ccc(-c4cccnc4)cc3C2CC(=O)C2CC2)cc1 (centres undefined),61.7,.,.,.,.,28.5,-,EDANS interf=-
N=c1c(C(=O)NCCc2ccccc2)cc2c(=O)n3ccccc3nc2n1CCCN1CCOCC1,29,175,-,.,.,-,7.7,
Cc1cc(=O)[nH]c2cc(O)ccc12,-,-,-,-,-,.,.,
CC(=O)Oc1ccc2c(=O)c(-c3ccccc3)coc2c1,90,-,-,-,-,274,247,
CCOC(=O)c1cc(-c2ccc([N+](=O)[O-])cc2)nc2c1c(=O)[nH]c(=O)n2Cc1ccccc1,-,-,-,.,.,.,.,
Nc1c(C=C2C=CC(=O)C=C2)c(=O)nc2sc(CC(=O)N3CCOCC3)nn12,-,-,-,.,.,.,.,
COc1ccc(N2CSC3=C(C#N)C(c4cc(OC)c(OC)cc4OC)CC(=O)N3C2)c(OC)c1 (centres undefined),-,-,-,-,-,.,.,
O=C(c1nn2c(C(F)(F)F)cc(-c3cccs3)nc2c1Cl)N1CCCc2ccccc21,-,-,-,-,-,.,.,
CC(C)(C)OC(=O)NCCCc1ccc2c(c1)[C@]1(CCC[C@@H](OCc3ccccc3)[C@@H]1NC(=O)CCc1ccccc1)C(=O)N2Cc1ccccc1,-,.,.,.,.,.,.,
COC(=O)C1=CN(CC2CCCO2)C=C(C(=O)OC)C1c1cc(OC)c(OC)c(OC)c1 (centres undefined),16,-,-,-,93,-,-,
CCc1nn(CC(=O)NCCN2CCN(C)CC2)c(=O)c2cc3c(OC)cccc3n12,34,-,-,.,.,27,34,
COc1ccc2cc(C#N)c(N3CCOCC3)nc2c1,-,-,-,.,.,.,.,
SMILES,proKLK7 act,RanGTP-Imp inh,MEX-5 binding,Runt-CBFb FRET,Runt-SMMHC FRET,proKLK7 act conf,EDANS interfere,others
COc1ccc(-c2nnc3ccc(SCC(=O)N4CCCC4)nn23)cc1,-,-,-,-,-,.,.,
COc1cccc(/C=N/NC(=O)c2ccc3nc[nH]c3c2)c1O,-,-,-,-,-,.,.,
Cc1cc(=O)oc2c3c(cc(OCC(=O)NCc4ccncc4)c12)OC(C)(C)CC3,23,-,-,.,.,37,-,EDANS interf=-
COc1ccc(-n2c(O)c(/C=N/NS(=O)(=O)c3ccc(C)c([N+](=O)[O-])c3)c3ccccc3c2=O)cc1OC,15,.,-,-,-,41,44,
COc1cccc(C(=O)Nc2ccccc2NC(=O)c2cccc(OC)c2)c1,-,-,-,.,.,.,.,
COc1cc(OC)cc(C2=Cc3ccccc3C(CC(=O)c3ccco3)N2c2ccc(-c3cccnc3)cc2)c1 (centres undefined),-,.,.,.,.,.,.,
COc1ccccc1NS(=O)(=O)c1cc(NC(=O)c2sccc2C)ccc1N1CCOCC1,-,-,-,-,-,.,.,
O=C(Nc1cccc2c1[nH]c1ccccc12)C(F)(F)F,21,-,-,-,-,16,12,EDANS interf=-
COc1ccc(-c2cc3nc(CCl)[nH]c(=O)c3s2)cc1,19,-,-,.,.,-,-,
Cn1c(C(=O)N2CCOCC2)cc2c(=O)n3ccccc3nc21,61,-,-,.,.,73,84,
C[C@H]1c2cccc(O)c2C(O)=C2C(=O)C3(O)C(O)=C(C(N)=O)C(=O)[C@@H](N(C)C)[C@@H]3[C@@H](O)[C@@H]21 (some centres undefined),-,.,.,.,.,.,.,
Cc1ccccc1Cn1cc(CN2[C@@H](CC(C)C)COc3cc(Br)ccc3S2(=O)=O)nn1,-,.,.,.,.,.,.,
CC(=O)Nc1ccc(NC(=O)Cc2ccc(S(=O)(=O)N3CCCCC3)cc2)cc1,-,.,.,.,.,.,.,
CCOC(=O)c1cc2c(=O)n3ccccc3nc2n(CCCOC)c1=NC(=O)c1ccncc1,18,-,-,65,92,-,-,
CC(OC(=O)C1=COCCO1)C(=O)Nc1ncc(Cl)cc1Cl (centres undefined),-,.,.,.,.,.,.,
CC1CC2(C)C(=CC1=O)CCC1C2C(O)CC2(C)C1CCC2(O)C(=O)CO (centres undefined),-,.,.,.,.,.,.,
CCc1cc(=O)oc2c3c(cc(OCC(=O)NCCCCCC(=O)O)c12)OC(C)(C)CC3,30,-,-,.,.,57,64,
COc1ccc(-c2coc3cc(O)c(OC)cc3c2=O)cc1,13,.,.,.,.,67,54,
COc1ccc2ccc3cccc[n+]3c2c1,21,.,.,.,.,18,19,
COC(=O)c1ccc(N2C(c3cc(OC)cc(OC)c3)=Cc3ccc(-c4ccc(C(N)=O)cc4)cc3C2CC(=O)C2CC2)cc1 (centres undefined),40.4,.,.,.,.,57.0,23.1,EDANS interf=-
Cc1c(NC(=O)C2CCCN(S(=O)(=O)c3ccc(Br)s3)C2)c(=O)n(-c2ccccc2)n1C (centres undefined),-,.,.,.,.,.,.,
O=C(Nc1ccc(-c2nc3ccccc3o2)cc1)c1ccc2c(c1)OCO2,-,-,-,-,-,.,.,
COc1ccc2oc(C(=O)Nc3nnc(C)s3)c(C)c2c1,20.8,.,.,.,.,-,-,
Cn1c(=O)n(C)c2cc(/C=C(/C#N)C(=O)NCc3ccco3)ccc21,-,-,-,-,-,.,.,
